Data: ChEMBL document CHEMBL3603830, “Synthesis and structure-activity relationship of uracil nucleotide derivatives towards the identification of human P2Y6 receptor antagonists” (Bioorg Med Chem, 2015)
Active and inactive are the calls of the source. No cut-off for these calls is given here.

Experiments:
[1] = target: T1, P2Y purinoceptor 6 (Homo sapiens, UniProt Q15077); assay: Agonist activity at human recombinant P2Y6 receptor expressed in human 1321N1 cells assessed as increase in intracellular calcium level at >100 uM by fluo-4 dye-based spectrofluorometric analysis; assay type: functional, cell-based
Procedure, shortened: (§1)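 1321N1 cells stably expressing recombinant hP2Y6-R were trypsin/EDTA-detached, loaded with 1 µM Fluo-4/AM in HBSS (Ca2+/Mg2+) for 25 min at 37 °C, then held 25 min at 37 °C for de-esterification. Stirred cuvette suspension read at ex 488/em 520 nm after compound addition, with UDP as control. Fmax/Fmin set with 0.1% Triton X-100 then 50 mM EDTA; [Ca2+] = Kd(F−Fmin)/(Fmax−F).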

[2] = target: T1, P2Y purinoceptor 6; assay: Antagonist activity at human recombinant P2Y6 receptor expressed in human 1321N1 cells assessed as inhibition of UDP-induced increase in intracellular calcium level at 30 uM incubated for 2 mins prior to UDP induction by fluo-4 dye-based spectrofluorometric analysis; assay type: functional, cell-based
Procedure, shortened: (§2)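 hP2Y6-R-expressing 1321N1 cells, Fluo-4/AM-loaded (1 µM, 25 min, 37 °C, then 25 min de-esterification) in HBSS with Ca2+/Mg2+, stirred in a cuvette with fluorescence at 488/520 nm. Analogue given 2 min before 1 µM UDP stimulation. Calcium calculated from Triton X-100/EDTA calibration. Two experiments in duplicate, mean ± SEM; one-way ANOVA against vehicle control.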

[3] = target: T1, P2Y purinoceptor 6; assay: Agonist activity at human recombinant P2Y6 receptor expressed in human 1321N1 cells assessed as increase in intracellular calcium level by fluo-4 dye-based spectrofluorometric analysis; assay type: functional, cell-based; procedure, shortened: as §1
[4] = target: T1, P2Y purinoceptor 6; assay: Antagonist activity at human recombinant P2Y6 receptor expressed in human 1321N1 cells assessed as inhibition of UDP-induced increase in intracellular calcium level at 100 uM incubated for 2 mins prior to UDP induction by fluo-4 dye-based spectrofluorometric analysis; assay type: functional, cell-based; procedure, shortened: as §2
[5] = target: T2, NPP1 (ectonucleotide pyrophosphatase/phosphodiesterase family member 1) (Homo sapiens, UniProt P22413); assay: Drug metabolism assessed as human NPP1-mediated compound hydrolysis at 100 uM after 2 hrs by HPLC analysis relative to UDP-treated control; assay type: ADME; conditions: human NPP1 enzyme, read-out: Drug metabolism
T2 sequence (P22413 whole entry): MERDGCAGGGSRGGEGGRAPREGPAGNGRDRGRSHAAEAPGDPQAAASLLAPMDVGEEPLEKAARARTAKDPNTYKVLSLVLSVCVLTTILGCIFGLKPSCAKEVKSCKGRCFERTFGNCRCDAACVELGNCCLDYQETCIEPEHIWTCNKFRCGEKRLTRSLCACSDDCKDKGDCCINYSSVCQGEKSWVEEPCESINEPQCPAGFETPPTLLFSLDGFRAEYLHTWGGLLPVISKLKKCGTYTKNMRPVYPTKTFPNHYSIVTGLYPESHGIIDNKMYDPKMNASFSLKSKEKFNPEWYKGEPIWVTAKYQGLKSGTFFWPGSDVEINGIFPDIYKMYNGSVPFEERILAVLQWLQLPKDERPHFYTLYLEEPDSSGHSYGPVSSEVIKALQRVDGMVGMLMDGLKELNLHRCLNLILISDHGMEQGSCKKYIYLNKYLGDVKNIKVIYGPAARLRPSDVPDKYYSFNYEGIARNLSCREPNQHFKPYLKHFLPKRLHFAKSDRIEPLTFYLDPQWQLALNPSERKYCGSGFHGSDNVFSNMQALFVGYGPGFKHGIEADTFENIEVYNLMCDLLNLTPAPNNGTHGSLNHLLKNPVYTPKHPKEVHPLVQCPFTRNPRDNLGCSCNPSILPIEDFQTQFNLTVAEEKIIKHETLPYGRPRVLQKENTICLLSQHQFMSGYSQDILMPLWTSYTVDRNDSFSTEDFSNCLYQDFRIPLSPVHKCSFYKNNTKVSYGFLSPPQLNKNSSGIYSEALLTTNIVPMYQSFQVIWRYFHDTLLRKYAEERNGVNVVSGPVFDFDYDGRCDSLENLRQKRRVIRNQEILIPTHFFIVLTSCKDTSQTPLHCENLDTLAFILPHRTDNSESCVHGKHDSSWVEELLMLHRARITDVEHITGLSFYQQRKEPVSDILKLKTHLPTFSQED
Procedure, shortened: (§3)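 Compound at 100 µM incubated at 37 °C with hNPP1 for 2 h or hNPP3 for 3 h, in buffer of 1 mM CaCl2, 200 mM NaCl, 10 mM KCl and 100 mM Tris, pH 8.5. Quenched with perchloric acid, neutralized to pH 7 with KOH, then C18 HPLC with isocratic TEAA (pH 7)/CH3CN. Degradation taken from the nucleoside monophosphate peak area minus control, relative to 100% UDP hydrolysis.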

[6] = target: T3, NPP3 (ectonucleotide pyrophosphatase/phosphodiesterase family member 3) (Homo sapiens, UniProt O14638); assay: Drug metabolism assessed as human NPP3-mediated compound hydrolysis at 100 uM after 3 hrs by HPLC analysis relative to UDP-treated control; assay type: ADME; conditions: human NPP3 enzyme, read-out: Drug metabolism; procedure, shortened: as §3
T3 sequence (O14638 whole entry): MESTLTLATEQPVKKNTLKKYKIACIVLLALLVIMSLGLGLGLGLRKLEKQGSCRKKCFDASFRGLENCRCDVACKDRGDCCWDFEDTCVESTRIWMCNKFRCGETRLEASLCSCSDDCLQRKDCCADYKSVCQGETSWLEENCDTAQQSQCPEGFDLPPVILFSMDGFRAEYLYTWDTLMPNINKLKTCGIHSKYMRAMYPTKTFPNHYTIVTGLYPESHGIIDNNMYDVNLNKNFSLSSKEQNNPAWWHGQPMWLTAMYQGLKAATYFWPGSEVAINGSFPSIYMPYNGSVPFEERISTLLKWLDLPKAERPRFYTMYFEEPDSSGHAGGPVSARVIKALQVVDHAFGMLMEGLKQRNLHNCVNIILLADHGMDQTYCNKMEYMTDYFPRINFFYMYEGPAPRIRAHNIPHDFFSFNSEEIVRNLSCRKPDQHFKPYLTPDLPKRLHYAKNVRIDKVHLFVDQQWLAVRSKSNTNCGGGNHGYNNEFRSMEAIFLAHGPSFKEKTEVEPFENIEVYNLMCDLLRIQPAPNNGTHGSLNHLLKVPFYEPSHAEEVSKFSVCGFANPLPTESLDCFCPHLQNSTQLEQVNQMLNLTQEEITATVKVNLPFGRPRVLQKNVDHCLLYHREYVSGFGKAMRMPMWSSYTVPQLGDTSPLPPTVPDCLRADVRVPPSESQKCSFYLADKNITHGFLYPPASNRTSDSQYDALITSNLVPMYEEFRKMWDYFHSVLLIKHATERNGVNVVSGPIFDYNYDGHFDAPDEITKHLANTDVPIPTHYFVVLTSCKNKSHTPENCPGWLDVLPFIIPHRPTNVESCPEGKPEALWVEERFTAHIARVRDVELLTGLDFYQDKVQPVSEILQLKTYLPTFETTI

[7] = target: T1, P2Y purinoceptor 6; assay: Agonist activity at human recombinant P2Y6 receptor expressed in human 1321N1 cells assessed as increase in intracellular calcium level at =>100 uM by fluo-4 dye-based spectrofluorometric analysis; assay type: functional, cell-based; procedure, shortened: as §1
[8] = target: T1, P2Y purinoceptor 6; assay: Antagonist activity at human recombinant P2Y6 receptor expressed in human 1321N1 cells assessed as inhibition of UDP-induced increase in intracellular calcium level incubated for 2 mins prior to UDP induction by fluo-4 dye-based spectrofluorometric analysis; assay type: functional, cell-based; procedure, shortened: as §2
[9] = target: P2Y purinoceptor 2 (Homo sapiens) (UniProt P41231); assay: Agonist activity at human recombinant P2Y2 receptor expressed in human 1321N1 cells assessed as increase in intracellular calcium level by fluo-4 dye-based spectrofluorometric analysis; assay type: functional, cell-based
[10] = target: P2Y purinoceptor 4 (Homo sapiens) (UniProt P51582); assay: Agonist activity at human recombinant P2Y4 receptor expressed in human 1321N1 cells assessed as increase in intracellular calcium level by fluo-4 dye-based spectrofluorometric analysis; assay type: functional, cell-based
[11] = target: T1, P2Y purinoceptor 6; assay: Agonist activity at human recombinant P2Y6 receptor expressed in human 1321N1 cells assessed as increase in intracellular calcium level at 10 uM by fluo-4 dye-based spectrofluorometric analysis relative to UDP-treated control; assay type: functional, cell-based; procedure, shortened: as §1
[12] = target: T4, Ectonucleotide pyrophosphatase/phosphodiesterase family member 1 (Homo sapiens) (UniProt P22413); assay: Inhibition of human NPP1-mediated UDP hydrolysis at 100 uM after 2 hrs relative to UDP-treated control
T4 sequence (whole entry): T2 sequence (P22413 whole entry)
Procedure, shortened: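 21.44 µg hNPP1 extract pre-incubated 3 min at 37 °C in 1 mM CaCl2, 140 mM NaCl, 5 mM KCl and 50 mM Tris, pH 8.5. Reaction started with compound and UDP, each 100 µM final. Stopped after 2 h with ice-cold perchloric acid, neutralized with KOH, then HPLC. Compared with UDP-only reference samples. Mean ± S.D. of three experiments.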

[13] = target: T1, P2Y purinoceptor 6; assay: Agonist activity at human recombinant P2Y6 receptor expressed in human 1321N1 cells assessed as induction of calcium release at 100 uM by fluo-4 dye-based spectrofluorometric analysis; assay type: functional, cell-based
Procedure, shortened: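 1321N1 astrocytoma cells stably expressing recombinant hP2Y6-R, trypsin/EDTA-detached, loaded with 1 µM Fluo-4/AM in HBSS (Ca2+/Mg2+) for 25 min at 37 °C, then de-esterified 25 min. Stirred suspension in a quartz cuvette, excitation 488 nm and emission 520 nm. Compound added, with UDP as control. Fmax from 0.1% Triton X-100 and Fmin from 50 mM EDTA; [Ca2+]i = Kd(F−Fmin)/(Fmax−F). Two experiments in duplicate.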

[14] = target: T5, Ectonucleotide pyrophosphatase/phosphodiesterase family member 3 (Homo sapiens) (UniProt O14638); assay: Inhibition of human NPP3-mediated UDP hydrolysis at 100 uM after 3 hrs relative to UDP-treated control
T5 sequence (whole entry): T3 sequence (O14638 whole entry)

[15] = target: T1, P2Y purinoceptor 6; assay: Agonist activity at human recombinant P2Y6 receptor expressed in human 1321N1 cells assessed as increase in intracellular calcium level at 100 uM by fluo-4 dye-based spectrofluorometric analysis relative to UDP-treated control; assay type: functional, cell-based; procedure, shortened: as §1

T1 sequence (Q15077 whole entry): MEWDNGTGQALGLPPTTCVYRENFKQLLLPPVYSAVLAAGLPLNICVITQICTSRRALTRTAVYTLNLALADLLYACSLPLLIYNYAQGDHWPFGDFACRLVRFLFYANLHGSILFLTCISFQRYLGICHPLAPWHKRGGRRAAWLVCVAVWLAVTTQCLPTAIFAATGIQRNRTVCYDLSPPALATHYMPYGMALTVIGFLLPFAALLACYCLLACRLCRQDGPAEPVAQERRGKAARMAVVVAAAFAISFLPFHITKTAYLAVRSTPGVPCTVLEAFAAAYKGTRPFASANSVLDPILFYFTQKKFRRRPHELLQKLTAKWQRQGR
Sequence of P2Y purinoceptor 2 (Homo sapiens) (P41231 whole entry): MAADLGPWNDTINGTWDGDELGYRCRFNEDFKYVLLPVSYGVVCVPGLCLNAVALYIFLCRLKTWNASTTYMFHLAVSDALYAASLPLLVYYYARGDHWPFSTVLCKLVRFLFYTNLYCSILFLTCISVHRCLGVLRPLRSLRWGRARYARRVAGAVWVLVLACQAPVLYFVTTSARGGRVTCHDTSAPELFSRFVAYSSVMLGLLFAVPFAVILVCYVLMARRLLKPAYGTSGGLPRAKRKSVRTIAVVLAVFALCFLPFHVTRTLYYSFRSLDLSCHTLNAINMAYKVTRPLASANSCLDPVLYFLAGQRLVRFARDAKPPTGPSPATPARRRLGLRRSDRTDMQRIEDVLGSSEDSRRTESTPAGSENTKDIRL
Sequence of P2Y purinoceptor 4 (Homo sapiens) (P51582 whole entry): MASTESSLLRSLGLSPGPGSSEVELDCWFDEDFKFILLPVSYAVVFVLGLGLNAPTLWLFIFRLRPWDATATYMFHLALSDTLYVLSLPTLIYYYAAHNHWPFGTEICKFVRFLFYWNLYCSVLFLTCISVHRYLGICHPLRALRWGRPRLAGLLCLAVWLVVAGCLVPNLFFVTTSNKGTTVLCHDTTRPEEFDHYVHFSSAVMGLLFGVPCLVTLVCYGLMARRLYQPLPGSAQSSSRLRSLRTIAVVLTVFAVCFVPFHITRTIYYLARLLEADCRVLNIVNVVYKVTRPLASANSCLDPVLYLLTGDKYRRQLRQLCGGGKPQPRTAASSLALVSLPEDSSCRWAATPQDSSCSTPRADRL

inhibition [2] | Activity [3] | inhibition [4] | SMILES | other results
inactive | Active | – | O=c1[nH]c(=O)n([C@@H]2O[C@H](COP(=O)(O)C(Cl)(Cl)P(=O)(O)O)[C@@H](O)[C@H]2O)cc1F | –
inactive | Active | Active | COc1cn([C@@H]2O[C@H](COP(=O)(O)C(Cl)(Cl)P(=O)(O)O)[C@@H](O)[C@H]2O)c(=O)[nH]c1=O | –
– | Active | – | O=c1[nH]c(=O)n([C@@H]2O[C@H](COP(=O)(O)CP(=O)(O)O)[C@@H](O)[C@H]2O)cc1F | –
inactive | Active | Active | O=c1[nH]c(=O)n([C@@H]2O[C@H](COP(=O)(O)C(F)(F)P(=O)(O)O)[C@@H](O)[C@H]2O)cc1F | –
inactive | Active | 40% | COc1cn([C@@H]2O[C@H](COP(=O)(O)C(F)(F)P(=O)(O)O)[C@@H](O)[C@H]2O)c(=O)[nH]c1=O | Activity [1]: Active
inactive | – | – | O=c1[nH]c(=O)n([C@H]2C[C@H](O)[C@@H](COP(=O)(O)C(F)(F)P(=O)(O)O)O2)cc1F | Activity [1]: inactive
– | inactive | 24% | CC(C)c1cn([C@@H]2O[C@H](COP(=O)(O)CP(=O)(O)O)[C@@H](O)[C@H]2O)c(=O)[nH]c1=O | –

The next lines start with the compound.

SMILES | inhibition [2] | Activity [3] | inhibition [4] | other results
O=c1[nH]c(=O)n([C@H]2C[C@H](O)[C@@H](COP(=O)(O)CP(=O)(O)O)O2)cc1F | inactive | – | – | Activity [1]: Active
O=c1[nH]c(=O)n([C@H]2C[C@H](O)[C@@H](COP(=O)(O)C(Cl)(Cl)P(=O)(O)O)O2)cc1F | inactive | – | – | Activity [1]: inactive
O=c1[nH]c(=O)n([C@H]2C[C@H](OP(=O)(O)O)[C@@H](COP(=O)(O)O)O2)cc1F | inactive | – | – | Activity [1]: Active
Cn1c(=O)ccn([C@@H]2O[C@H](COP(=O)(O)CP(=O)(O)O)[C@@H](O)[C@H]2O)c1=O | – | inactive | inactive | –
O=c1[nH]c(=O)n([C@@H]2O[C@H](COP(=O)(O)CP(=O)(O)O)[C@@H](O)[C@H]2O)cc1-c1ccccc1 | – | inactive | inactive | –
O=c1[nH]c(=O)n([C@@H]2O[C@H](COP(=O)(O)OS(=O)(=O)O)[C@@H](O)[C@H]2O)cc1F | – | – | – | metabolised at 2 h, 100 µM [5]: 18.9%; metabolised at 3 h, 100 µM [6]: 44.4%
O=c1ccn([C@@H]2O[C@H](COP(=O)(O)OS(=O)(=O)O)[C@@H](O)[C@H]2O)c(=O)[nH]1 | – | – | Active | Activity [7]: Active; IC50 [8]: 112 µM; Activity [9]: inactive; Activity [10]: inactive; metabolised at 2 h, 100 µM [5]: 27.9%; metabolised at 3 h, 100 µM [6]: 28.3%
COc1cn([C@@H]2O[C@H](COP(=O)(O)CP(=O)(O)O)[C@@H](O)[C@H]2O)c(=O)[nH]c1=O | – | – | – | Activity [11]: 27%
COc1cn([C@@H]2O[C@H](COP(=O)(O)CS(=O)(=O)O)[C@@H](O)[C@H]2O)c(=O)[nH]c1=O | – | – | inactive | metabolised at 2 h, 100 µM [5]: 21.6%; metabolised at 3 h, 100 µM [6]: 11%; inhibition [12]: 48.4%; Activity [13]: inactive; inhibition [14]: 10.5%
Cc1cn([C@@H]2O[C@H](COP(=O)(O)CP(=O)(O)O)[C@@H](O)[C@H]2O)c(=O)[nH]c1=O | – | – | – | Activity [15]: 60%
O=c1ccn([C@@H]2O[C@H](COP(=O)(O)CS(=O)(=O)O)[C@@H](O)[C@H]2O)c(=O)[nH]1 | – | – | inactive | metabolised at 2 h, 100 µM [5]: 9.5%; metabolised at 3 h, 100 µM [6]: 13.5%; inhibition [12]: 26.7%; Activity [13]: inactive; inhibition [14]: 12.2%
